MrgX1 agonist – agonists of human MrgX1 receptor, primary screen, HEK293 cells, Fluo-4 calcium flux; Mas-related G-protein coupled receptor member X1 (Homo sapiens), Q96LB2; Fluo-4 calcium fluorescence, agonist mode; stronger effect = higher value; B-score at 10 µM; 310,000 compounds, 0.44% hits;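 active = calcium response B-score plate-corrected fluorescence ratio at least 3 library SD, with starting fluorescence B-score inside 5 SD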
Target sequence (Q96LB2 whole entry, looked up): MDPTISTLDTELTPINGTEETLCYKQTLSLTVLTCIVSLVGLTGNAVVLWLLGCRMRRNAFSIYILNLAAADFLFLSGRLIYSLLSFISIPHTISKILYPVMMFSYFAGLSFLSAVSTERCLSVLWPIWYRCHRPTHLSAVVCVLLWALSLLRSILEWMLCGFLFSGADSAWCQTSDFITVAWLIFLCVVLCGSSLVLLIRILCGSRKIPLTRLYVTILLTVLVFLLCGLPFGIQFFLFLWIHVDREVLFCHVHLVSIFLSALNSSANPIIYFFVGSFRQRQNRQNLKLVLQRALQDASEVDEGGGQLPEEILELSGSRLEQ
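System – MrgX1-expressing HEK293 cells · Incubation – cells plated overnight, dye loaded 0.5 h 37 °C, 0.5 h room temperature · Technique – kinetic Fluo-4 NW fluorescence of intracellular calcium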
MrgX1 allo act – positive allosteric modulators of MrgX1, primary screen, HEK293 cells, Fluo-4 calcium flux; 310,000 compounds, 0.63% hits; AID 588675, 2011; B-score at 10 µM; FDSS; stronger effect = higher value; Mas-related G-protein coupled receptor member X1 (Homo sapiens), Q96LB2;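 active = plate-corrected calcium response at least 3 library SD above typical, normal starting fluorescence, not activating the receptor alone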;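 also: compound read alongside a low EC10 to EC30 dose of BAM8-22 agonist; peak minus trough fluorescence over baseline measured at the second addition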
MrgX1 antag – antagonists of human MrgX1 receptor, primary screen, HEK293 cells, Fluo-4 calcium flux; AID 588676, 2011; B-score at 10 µM; 310,000 compounds, 1.3% hits; Mas-related G-protein coupled receptor member X1 (Homo sapiens), Q96LB2; BAM8-22 antagonism; stronger effect = lower value;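 active = calcium-response B-score plate-corrected more than 3 library SD below zero, starting fluorescence within 5 deviations, no agonist response on first addition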;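 also: peak minus trough fluorescence over baseline after final BAM8-22 challenge near maximal dose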
Hep lipid drop – inhibitors of hepatocyte lipid droplet formation, primary screen, imaging, high-throughput imaging, BODIPY stain; AML12 mouse hepatocytes, oleate lipid droplets; AID 1656, 2009; 240,000 compounds, 0.4% hits; inhibition, % at 6.5 µM;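 active = lipid droplet intensity inhibited by at least 50%, with more than 500 cells counted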
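material = mouse AML12 hepatocyte cell line, fixed after treatment | also added = 100 µM oleic acid challenge | doses = compound at 6.5 µM only | schedule = overnight exposure | technique = Image-based BODIPY and DAPI two-channel analysis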
RGS4 block – RGS4 inhibitors, primary screen, cell-based, HEK293 M3R inducible RGS4, calcium flux; Regulator of G-protein signaling 4 (Homo sapiens), P49798; Fluo-4 calcium flux; stronger effect = higher value; triggered by carbachol at its EC20; B-score at 10 µM; 310,000 compounds, 0.45% hits; AID 463165, 2010;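 active = B-score, a plate-corrected calcium signal, over three deviations above library mean, with baseline fluorescence within five deviations of library mean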;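 also: RGS4 expression induced by doxycycline in cells with stable M3 receptor; B-score is computed from the integrated fluorescence ratio over baseline after carbachol; higher B-score means a larger calcium signal and so more RGS4 inhibition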
Target sequence (P49798 whole entry, looked up): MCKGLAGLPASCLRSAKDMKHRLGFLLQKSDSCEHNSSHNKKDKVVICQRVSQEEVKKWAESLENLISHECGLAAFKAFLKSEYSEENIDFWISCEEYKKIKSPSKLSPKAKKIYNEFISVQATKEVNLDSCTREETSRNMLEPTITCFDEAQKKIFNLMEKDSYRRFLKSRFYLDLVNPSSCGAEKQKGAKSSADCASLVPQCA
RGS4 act – RGS4 potentiators or activators, primary screen, cell-based, HEK293 M3R inducible RGS4, calcium flux; B-score at 10 µM; carbachol calcium flux Fluo4; stronger effect = lower value; 310,000 compounds, 0.92% hits; AID 463111, 2010;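 active = B-score of the integrated calcium signal more than 4 SD below the library mean, with starting fluorescence not abnormally high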;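 also: negative B-score means reduced calcium response which marks RGS4 activation or potentiation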
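Reagent: ECmax carbachol challenge; Test system: M3R-expressing HEK293 line, RGS4 induced by doxycycline; Schedule: overnight RGS4 induction, 30 min dye load 37 °C, 20 min compound RT; Detection: calcium dye Fluo4 fluorescence; Read-out: Agonist-evoked peak-minus-minimum fluorescence over baseline, integrated ratio, B score.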
Starred values were filed as active, the others as inactive; i = inactive; / = not tested or not shown. Compounds with a hit are over-represented: about 3.8% of the library has one in this group of screens.

SMILES	MrgX1 agonist	MrgX1 allo act	MrgX1 antag	Hep lipid drop	RGS4 block	RGS4 act
O=C(Cn1ncc2c3ccccc3n(Cc3ccc(F)cc3)c2c1=O)N1CCN(c2ncccn2)CC1	i	i	-8.12*	-13.8	i	i
CC(C)N1CCc2c(sc(NC(=O)Cc3ccccc3)c2C(N)=O)C1	i	i	i	-0.4	i	i
O=C(NC(=S)Nc1cccc(S(=O)(=O)NC2=NCCC2)c1)c1cc(-c2ccco2)nc2ccccc12	i	i	-4.95*	-7.0	i	i
c1ccc(Sc2ccccc2CN2CCCC2)cc1	i	i	i	/	i	-7.42*
O=C1CCCN1CCCNc1ncnc2c1[nH]c1ccc(Cl)cc12	37.1*	i	i	-3.7	i	i
CCOC(=O)[C@@H]1[C@H]2COc3cc(OC)ccc3[C@@H]2N2C(=O)N(c3cccc(F)c3)C(=O)[C@]12C	i	i	i	-2.3	i	i
COc1ccccc1N1CCN(C2CCN(S(=O)(=O)c3ccc(NC(C)=O)cc3)CC2)CC1	i	i	i	8.9	i	i
CCCCc1nc2ccccc2c(=O)n1NC(=O)c1c(O)c2ccccc2n(C)c1=O	i	i	-5.77*	-0.8	i	i
CCc1ccc(CNC(=O)C2CC(=O)N(C3CCCC3)C2)cc1 (configuration not stated)	i	i	i	-10.3	i	i
CC(C)CNC(=S)NC(=O)c1ccc([N+](=O)[O-])cc1	i	10.4*	i	/	i	i
O=C(c1cccc(C(F)(F)F)c1)C1CCCN(Cc2cccc(OCCO)c2)C1 (configuration not stated)	i	i	i	-27.5	i	-7.05*
CCCN1C(=O)c2cc(C(=O)Nc3ccccc3OC)ccc2C1Nc1ccccc1OC (configuration not stated)	i	i	i	6.3	i	-7.23*
CCn1cc(/C=N/N=C2\CCC3C4CCc5cc(O)ccc5C4CC[C@]23C)c(C)n1 (some centres not stated)	i	i	i	0.8	i	i
Cc1ccccc1OCC(O)CN1CCN(C)CC1 (configuration not stated)	i	i	i	0.1	i	i
O=C(CS(=O)(=O)Cc1ccccc1)Nc1nc2c(s1)CCCC2	i	i	i	9.7	i	i
c1ccc(N2CCN(Cc3ccc4c(c3)OCO4)CC2)nc1	i	i	i	/	i	i
O=C(Nc1cccc(Cl)c1)Nc1cccc(Cl)c1	i	i	i	2.4	i	i
O=C(CN1CCCCCCC1)Nc1cccc(Cl)c1Cl	i	i	i	0.3	i	i
CCOC(=O)C1CCCN(C(=S)Nc2cccc(Cl)c2C)C1 (configuration not stated)	i	i	i	-24.6	i	i
CCOc1c(OC(C)=O)ccc(/C=C2\N=C(SCC)SC2=O)c1[N+](=O)[O-]	i	i	i	/	i	-7.1*
CC(C)(C)c1ccc(S(=O)(=O)Nc2noc3ccccc23)cc1	i	i	i	/	i	i
O=C(O)C(c1ccccc1)N1C(=O)/C(=C\c2ccc(O)c(O)c2)SC1=S (configuration not stated)	27.5*	i	i	2.8	i	i
O=C(Cn1ncc2c3ccccc3n(Cc3ccccc3)c2c1=O)NCCCN1CCCC1=O	i	i	-8.09*	-18.6	i	i
Nc1ncnc2c1ncn2[C@@H]1O[C@H](CO)[C@@H](O)[C@H]1O	26.5*	i	i	1.3	i	i
O=C(N/N=C/c1ccccc1F)c1cccc(NC(=O)c2ccccc2Cl)c1	i	8.44*	i	-11.4	i	i
SMILES	MrgX1 agonist	MrgX1 allo act	MrgX1 antag	Hep lipid drop	RGS4 block	RGS4 act
CCOC(=O)C1=NN(c2ccc(Cl)cc2)C(c2ccccc2)CC1=O (configuration not stated)	i	i	-7.8*	-3.7	i	i
CCc1ccc(N=C2NC(=O)/C(=C/c3cc(OC)c(O)c(OC)c3)S2)cc1	i	i	-7.63*	-8.9	i	i
O=C(Nc1nc(-c2cccc([N+](=O)[O-])c2)cs1)C(c1ccccc1)c1ccccc1	i	i	i	36.7	i	i
COc1cccc(OC)c1C(=O)Nc1ccccc1Sc1ccccc1	i	i	i	/	i	i
Cc1ccc(Nc2nc(N)nc(CN3CCN(Cc4ccc5c(c4)OCO5)CC3)n2)c(C)c1	i	i	i	/	i	i
CCOC(=O)c1c(/N=C/c2ccc(OC)cc2O)sc2c1CCN(C)C2	i	i	-4.78*	6.3	i	i
COc1ccc(OC)c(/C=C2/Sc3ccccc3C2=O)c1	i	8.69*	i	-16.8	i	i
O=C(O)c1cc2c([nH]c1=O)CCCC2	i	i	i	5.4	i	i
COc1ccc(-c2csc(N(Cc3ccco3)C(=O)c3cccs3)n2)cc1	i	i	-4.82*	-8.6	i	i
O=[N+]([O-])c1ccc(N/N=C/c2sc(N3CCOCC3)nc2-c2ccccc2)c(S(=O)(=O)Nc2ccccc2Cl)c1	/	/	/	8.0	/	/
O=C(CSc1ccc2nnc(CCNS(=O)(=O)c3ccccc3)n2n1)Nc1nc2ccccc2s1	i	i	i	-26.2	i	i
Fc1ccccc1CSc1ccc(-c2ccco2)nn1	i	i	i	1.4	i	i
CN(C)c1ccc(/C=N/N=C(N)N)cc1[N+](=O)[O-]	36.7*	i	i	0.9	i	i
O=C(Nc1ccc(C(=O)O)cc1)/C(=C\C=C\c1ccccc1)NC(=O)c1cccc(Br)c1	i	i	i	-5.2	i	i
CCCc1cc(-c2n[nH]c(=S)n2CC(C)C)cs1	i	i	i	-13.6	i	i
CCn1cc(S(=O)(=O)NCCc2ccc(OC)c(OC)c2)cn1	i	i	i	-2.3	i	i
Cn1c(N)c(-c2ccccc2)c2ccc([N+](=O)[O-])cc2c1=O	29.8*	i	i	-0.1	i	i

High-throughput results as filed in PubChem.
